According to ChEMBL document CHEMBL2375238, “Synthesis and biological evaluation of oleanolic acid derivatives as PTP1B inhibitors” (Eur J Med Chem, 2013):

Legend:
[1] = test system: 3T3-L1; assay: Insulin sensitizing activity in mouse 3T3L1 cells assessed as increase in glucose uptake at 10 ug/mL after 50 hrs […] relative to control; assay type: functional
Procedure, shortened: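 3T3-L1 cells were grown in high-glucose DMEM with 10% FBS and, at 90% confluence, differentiated with insulin, dexamethasone and IBMX. After 4 days they were replated, grown 2 days, then made insulin-resistant with low insulin and high dexamethasone for 4 days. Compounds were given in high-glucose medium for 50 h. Supernatant glucose was measured by kit at OD 490 nm, against normal and insulin-resistant controls, in duplicate or triplicate.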

[2] = target: T1, Tyrosine-protein phosphatase non-receptor type 1 (Homo sapiens) (UniProt P18031); assay: Inhibition of PTP1B (unknown origin) expressed in Escherichia coli expression system using p-nitrophenyl phosphate as substrate assessed as release of p-nitrophenol at 10 ug/mL incubated for 10 mins prior to substrate addition measured after 30 mins relative to control
T1 sequence (whole entry): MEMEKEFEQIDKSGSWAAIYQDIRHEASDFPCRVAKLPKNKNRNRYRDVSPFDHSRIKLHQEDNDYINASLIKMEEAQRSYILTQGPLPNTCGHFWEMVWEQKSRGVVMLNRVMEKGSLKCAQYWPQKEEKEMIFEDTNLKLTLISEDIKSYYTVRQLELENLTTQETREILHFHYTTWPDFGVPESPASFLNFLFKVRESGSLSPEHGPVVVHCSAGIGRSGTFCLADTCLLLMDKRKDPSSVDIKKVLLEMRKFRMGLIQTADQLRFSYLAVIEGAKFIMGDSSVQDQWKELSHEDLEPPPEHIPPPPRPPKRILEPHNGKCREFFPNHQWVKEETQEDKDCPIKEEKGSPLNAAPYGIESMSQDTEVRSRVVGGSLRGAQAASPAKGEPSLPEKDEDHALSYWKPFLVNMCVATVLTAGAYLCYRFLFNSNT
Procedure, shortened: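 Native PTP1B was expressed in E. coli, purified, and diluted in 25 mM HEPES, 50 mM NaCl, 2.5 mM EDTA, 0.1% BSA, pH 7.2. Compounds were dissolved in DMSO and preincubated with enzyme in buffer A (50 mM HEPES, 2.5 mM EDTA, pH 7.0) for 10 min at 37 °C. pNPP was then added for 30 min at 37 °C.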

[3] = target: T2, Tyrosine-protein phosphatase non-receptor type 1 (Homo sapiens, UniProt P18031); assay: Inhibition of PTP1B (unknown origin) expressed in Escherichia coli expression system using p-nitrophenyl phosphate as substrate assessed as release of p-nitrophenol incubated for 10 mins prior to substrate addition measured after 30 mins
T2 sequence (P18031 whole entry): T1 sequence (whole entry)
Procedure, shortened: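 Native PTP1B purified from E. coli, diluted in 25 mM HEPES, 50 mM NaCl, 2.5 mM EDTA, 0.1% BSA, pH 7.2; inhibitors in DMSO. Enzyme and inhibitor preincubated at 37 °C in 50 mM HEPES, 2.5 mM EDTA, pH 7.0. pNPP then added; stopped after 30 min with 2 M Na2CO3; A405 read. Inhibition from OD against blank and no-inhibitor controls; means of three experiments.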

[4] = target: Tyrosine-protein phosphatase non-receptor type 1 (Homo sapiens) (UniProt P18031); conditions: 100 ug/mL

Compound	Activity [1] [%]	Imax [2] [%]	IC50 [3] [µM]	Imax [4] [%]
C[C@@H]1O[C@@H](O[C@H]2CC[C@]3(C)[C@H]4CC=C5[C@@H]6CC(C)(C)CC[C@]6(C(=O)NCCCCCC(=O)O)CC[C@@]5(C)[C@]4(C)CC[C@H]3C2(C)C)[C@@H](O)[C@H](O)[C@@H]1O	59.58	63.2	–	–
COC(=O)CCCCCNC(=O)[C@]12CCC(C)(C)C[C@H]1C1=CC[C@@H]3[C@@]4(C)CC[C@H](O[C@@H]5O[C@H](CO)[C@@H](O)[C@H](O)[C@H]5O)C(C)(C)[C@@H]4CC[C@@]3(C)[C@]1(C)CC2	–	5.82	–	–
CC1(C)CC[C@]2(C(=O)NCCCCCC(=O)O)CC[C@]3(C)C(=CC[C@@H]4[C@@]5(C)CC[C@H](O)C(C)(C)[C@@H]5CC[C@]43C)[C@@H]2C1	–	14.3	–	–
CC1(C)CC[C@@]23CC[C@]4(C)[C@@](OC2=O)([C@@H]3C1)[C@@H](O)C[C@@H]1[C@@]2(C)CC[C@H](O[C@@H]3O[C@H](CO)[C@@H](O[C@@H]5O[C@H](CO)[C@H](O)[C@H](O)[C@H]5O)[C@H](O)[C@H]3O)C(C)(C)[C@@H]2CC[C@]14C	–	2.55	–	–
COC(=O)CCCCCNC(=O)[C@]12CCC(C)(C)C[C@H]1C1=CC[C@@H]3[C@@]4(C)CC[C@H](O[C@@H]5O[C@H](CO)[C@@H](O[C@@H]6O[C@H](CO)[C@H](O)[C@H](O)[C@H]6O)[C@H](O)[C@H]5O)C(C)(C)[C@@H]4CC[C@@]3(C)[C@]1(C)CC2	–	3.87	–	–
CC(=O)N[C@H]1[C@H]([C@H](O)[C@H](O)CO)O[C@@](O[C@H]2CC[C@]3(C)[C@H]4CC=C5[C@@H]6CC(C)(C)CC[C@]6(C(=O)NCCCCCC(=O)O)CC[C@@]5(C)[C@]4(C)CC[C@H]3C2(C)C)(C(=O)O)C[C@@H]1O	-16.69	46	–	–
CC1(C)CC[C@]2(C(=O)NCCCCCC(=O)O)CC[C@]3(C)C(=CC[C@@H]4[C@@]5(C)CC[C@H](O[C@@H]6O[C@H](CO)[C@@H](O[C@@H]7O[C@H](CO)[C@H](O)[C@H](O)[C@H]7O)[C@H](O)[C@H]6O)C(C)(C)[C@@H]5CC[C@]43C)[C@@H]2C1	39.13	83.7	9.21	–
CC1(C)CC[C@]2(C(=O)NCCCCCC(=O)O)CC[C@]3(C)C(=CC[C@@H]4[C@@]5(C)CC[C@H](O[C@@H]6O[C@H](C(=O)O)[C@@H](O)[C@H](O)[C@H]6O)C(C)(C)[C@@H]5CC[C@]43C)[C@@H]2C1	21.52	72	0.56	–
COC(=O)CCCCCNC(=O)[C@]12CCC(C)(C)C[C@H]1C1=CC[C@@H]3[C@@]4(C)CC[C@H](O[C@H]5O[C@H](CO)[C@@H](O)[C@H](O)[C@@H]5O)C(C)(C)[C@@H]4CC[C@@]3(C)[C@]1(C)CC2	–	1.52	–	–
CN(CCOc1ccc(CC2SC(=O)NC2=O)cc1)c1ccccn1 (stereo not given) [ROSIGLITAZONE]	100	–	–	–
COC(=O)CCCCCNC(=O)[C@]12CCC(C)(C)C[C@H]1C1=CC[C@@H]3[C@@]4(C)CC[C@H](O[C@]5(C(=O)OC)C[C@H](O)[C@@H](NC(C)=O)[C@H]([C@H](O)[C@H](O)CO)O5)C(C)(C)[C@@H]4CC[C@@]3(C)[C@]1(C)CC2	9.54	56	–	–
CC1(C)CC[C@@]23CC[C@]4(C)[C@@](OC2=O)([C@@H]3C1)[C@@H](O)C[C@@H]1[C@@]2(C)CC[C@H](O[C@H]3O[C@H](C(=O)O)[C@@H](O)[C@H](O)[C@@H]3O)C(C)(C)[C@@H]2CC[C@]14C	–	3.72	–	–
CC1(C)CC[C@]2(C(=O)NCCCCCC(=O)O)CC[C@]3(C)C(=CC[C@@H]4[C@@]5(C)CC[C@H](O[C@H]6O[C@H](C(=O)O)[C@@H](O)[C@H](O)[C@@H]6O)C(C)(C)[C@@H]5CC[C@]43C)[C@@H]2C1	3.91	64.8	16.1	–
COC(=O)CCCCCNC(=O)[C@]12CCC(C)(C)C[C@H]1C1=CC[C@@H]3[C@@]4(C)CC[C@H](O[C@@H]5O[C@H](C(=O)O)[C@@H](O)[C@H](O)[C@H]5O)C(C)(C)[C@@H]4CC[C@@]3(C)[C@]1(C)CC2	–	11.8	–	–
COC(=O)CCCCCNC(=O)[C@]12CCC(C)(C)C[C@H]1C1=CC[C@@H]3[C@@]4(C)CC[C@H](O[C@H]5O[C@H](C(=O)OC)[C@@H](O)[C@H](O)[C@@H]5O)C(C)(C)[C@@H]4CC[C@@]3(C)[C@]1(C)CC2	39.18	81.9	12.2	–
CC1(C)CC[C@@]23CC[C@]4(C)[C@@](OC2=O)([C@@H]3C1)[C@@H](O)C[C@@H]1[C@@]2(C)CC[C@H](O[C@@H]3O[C@H](CO)[C@@H](O)[C@H](O)[C@H]3O)C(C)(C)[C@@H]2CC[C@]14C	–	6	–	–
COC(=O)CCCCCNC(=O)[C@]12CCC(C)(C)C[C@H]1C1=CC[C@@H]3[C@@]4(C)CC[C@H](O[C@H]5O[C@H](C(=O)O)[C@@H](O)[C@H](O)[C@@H]5O)C(C)(C)[C@@H]4CC[C@@]3(C)[C@]1(C)CC2	–	98.6	1.91	–
COC(=O)CCCCCNC(=O)[C@]12CCC(C)(C)C[C@H]1C1=CC[C@@H]3[C@@]4(C)CC[C@H](O[C@@H]5O[C@@H](C)[C@@H](O)[C@@H](O)[C@@H]5O)C(C)(C)[C@@H]4CC[C@@]3(C)[C@]1(C)CC2	–	1.91	–	–
COC(=O)CCCCCNC(=O)[C@]12CCC(C)(C)C[C@H]1C1=CC[C@@H]3[C@@]4(C)CC[C@H](O[C@@H]5O[C@H](C(=O)OC)[C@@H](O)[C@H](O)[C@H]5O)C(C)(C)[C@@H]4CC[C@@]3(C)[C@]1(C)CC2	28.29	36.7	–	–
C[C@@H]1O[C@@H](O[C@H]2CC[C@]3(C)[C@H]4C[C@H](O)[C@]56OC(=O)[C@@]7(CCC(C)(C)C[C@H]75)CC[C@@]6(C)[C@]4(C)CC[C@H]3C2(C)C)[C@@H](O)[C@H](O)[C@@H]1O	–	-1.55	–	–
COC(=O)CCCCCNC(=O)[C@]12CCC(C)(C)C[C@H]1C1=CC[C@@H]3[C@@]4(C)CC[C@H](O)C(C)(C)[C@@H]4CC[C@@]3(C)[C@]1(C)CC2	–	4.89	–	–
CC(=O)N[C@H]1[C@H]([C@H](O)[C@H](O)CO)O[C@](O[C@H]2CC[C@]3(C)[C@H]4CC=C5[C@@H]6CC(C)(C)CC[C@]6(C(=O)NCCCCCC(=O)O)CC[C@@]5(C)[C@]4(C)CC[C@H]3C2(C)C)(C(=O)O)C[C@@H]1O	10.31	69	–	–
SODIUM ORTHOVANAD	–	–	–	100
CC1(C)CC[C@]2(C(=O)NCCCCCC(=O)O)CC[C@]3(C)C(=CC[C@@H]4[C@@]5(C)CC[C@H](O[C@H]6O[C@H](CO)[C@@H](O)[C@H](O)[C@@H]6O)C(C)(C)[C@@H]5CC[C@]43C)[C@@H]2C1	57.55	57	–	–
CC1(C)CC[C@@]23CC[C@]4(C)[C@@](OC2=O)([C@@H]3C1)[C@@H](O)C[C@@H]1[C@@]2(C)CC[C@H](O[C@@H]3O[C@H](C(=O)O)[C@@H](O)[C@H](O)[C@H]3O)C(C)(C)[C@@H]2CC[C@]14C	–	16.1	–	–
CC1(C)CC[C@]2(C(=O)NCCCCCC(=O)O)CC[C@]3(C)C(=CC[C@@H]4[C@@]5(C)CC[C@H](O[C@@H]6O[C@H](CO)[C@@H](O)[C@H](O)[C@H]6O)C(C)(C)[C@@H]5CC[C@]43C)[C@@H]2C1	6.11	57.6	–	–
CC1(C)CC[C@@]23CC[C@]4(C)[C@@](OC2=O)([C@@H]3C1)[C@@H](O)C[C@@H]1[C@@]2(C)CC[C@H](O[C@H]3O[C@H](CO)[C@@H](O)[C@H](O)[C@@H]3O)C(C)(C)[C@@H]2CC[C@]14C	–	2.9	–	–
COC(=O)CCCCCNC(=O)[C@]12CCC(C)(C)C[C@H]1C1=CC[C@@H]3[C@@]4(C)CC[C@H](O[C@@]5(C(=O)OC)C[C@H](O)[C@@H](NC(C)=O)[C@H]([C@H](O)[C@H](O)CO)O5)C(C)(C)[C@@H]4CC[C@@]3(C)[C@]1(C)CC2	-7.74	8.34	–	–
